Bioassay records deposited in PubChem by Johns Hopkins Ion Channel Center.
Sampled rows, rich in hits. Any-hit rate of the full collection: about 3.7%.
KCNQ1 act – potentiators or activators of human KCNQ1 potassium channel. P51787. CHO-K1 KCNQ1, thallium flux FluxOR fluorescence; active compounds read high. B-score at 10 µM. hit rate 0.35% among 310,000;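 active = fluorescence ratio B-score, a plate-corrected score, at least three library SD, with initial intensity B-score within 5 SD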
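assay system = KCNQ1-transfected CHO-K1 cells | medium = assay buffer with matched DMSO | probe or stimulus = depolarizing K+/Tl+ stimulus, K2SO4 and Tl2SO4 each 12.5 mM in 5x stock | dosing = single dose | incubation = dye 90 min, compound 20 min, room temperature | detection = kinetic FluxOR fluorescence, 10 s baseline plus 110 s post-stimulus | evaluation = ratio B score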
KCNQ1 block – human KCNQ1 channel inhibition | B-score at 10 µM | CHO-K1 KCNQ1, FluxOR thallium flux fluorescence; active compounds read high | hit rate 1.3% among 310,000 | P51787;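 active = compounds whose thallium flux B-score, printed positive for inhibition, exceeds three library SD while starting fluorescence stays within three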;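 also: channel opened by potassium depolarization with thallium stimulus after 20 min compound exposure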
KCNK9 inh – blocks the human KCNK9 two-pore domain potassium channel; Q9NPC2; HEK293 KCNK9, FluxOR thallium flux fluorescence; active compounds read low; B-score at 10 µM; hit rate 1.2% among 310,000; AID 488922;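 active = ratio B-score over 3 SD below the library mean, with starting fluorescence within 5 SD of its mean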;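 also: negative B-score means less thallium flux so channel inhibition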
Target sequence (Q9NPC2 whole entry, looked up, the tested form may be a part): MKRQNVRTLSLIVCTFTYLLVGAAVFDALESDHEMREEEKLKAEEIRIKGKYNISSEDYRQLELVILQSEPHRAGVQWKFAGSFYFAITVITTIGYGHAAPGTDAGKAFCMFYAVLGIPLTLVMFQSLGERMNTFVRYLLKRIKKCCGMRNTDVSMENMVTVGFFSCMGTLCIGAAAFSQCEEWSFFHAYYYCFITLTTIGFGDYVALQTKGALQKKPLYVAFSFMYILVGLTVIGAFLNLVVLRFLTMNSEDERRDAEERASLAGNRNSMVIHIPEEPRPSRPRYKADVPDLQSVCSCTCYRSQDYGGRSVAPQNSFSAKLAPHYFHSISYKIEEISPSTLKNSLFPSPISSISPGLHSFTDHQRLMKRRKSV
hERG rescue – hERG (human) protection from proarrhythmic block | Q12809 | CHO-hERG, FluxOR thallium flux, dofetilide IC70 present | activation (rescue from dofetilide block), less the hit threshold, % at 10 µM | hit rate 0.51% among 310,000 | AID 1511;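 active = activation above the mean of controls blocked by dofetilide plus 5 SD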;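 also: thallium influx through hERG after potassium depolarization seen as dye fluorescence rise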
Kir21 block – Kir2.1 (mouse) channel inhibition; hit rate 0.85% among 310,000; HEK293-Kir2.1, FluxOR thallium flux fluorescence; active compounds read low; P35561; AID 1672; B-score at 10 µM;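 active = fluorescence ratio B-score at or below minus 3 SD of library scores, with starting-brightness B-score within 2 SD, cut at about -4.2 in these data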;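 also: channel flux triggered by added potassium and thallium sulfate stimulus; B-score of peak minus minimum fluorescence over baseline after thallium stimulus; more negative B-score means stronger Kir2.1 block with less thallium influx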
KCNK3 block – human KCNK3 channel inhibition, primary screen | O14649 | CHO-KCNK3 thallium flux, FluxOR fluorescence; active compounds read low | B-score at 10 µM | hit rate 0.84% among 340,000 | AID 602410;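 active = B-score under library mean minus 4 SD, starting fluorescence ratio at most library mean plus 5 SD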;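 also: more negative B-score means stronger inhibition of thallium flux through KCNK3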
Target sequence (O14649 whole entry, looked up): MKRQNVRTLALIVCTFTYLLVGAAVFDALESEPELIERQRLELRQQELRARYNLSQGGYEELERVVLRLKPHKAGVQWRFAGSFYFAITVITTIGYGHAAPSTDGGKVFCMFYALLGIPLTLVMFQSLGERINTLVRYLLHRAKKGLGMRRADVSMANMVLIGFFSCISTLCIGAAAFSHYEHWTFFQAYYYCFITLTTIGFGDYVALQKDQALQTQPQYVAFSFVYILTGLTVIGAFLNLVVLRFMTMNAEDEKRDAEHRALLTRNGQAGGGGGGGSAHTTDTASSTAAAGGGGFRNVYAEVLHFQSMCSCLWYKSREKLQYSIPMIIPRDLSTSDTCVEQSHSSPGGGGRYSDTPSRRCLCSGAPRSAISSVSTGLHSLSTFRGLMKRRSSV
Of the large screens only hits and unclear results are named; the others gave an inactive call.

COc1cc([N+](=O)[O-])ccc1NC(=O)Nc1ccc2c(c1)OCCO2	hERG rescue 4.6
O=C(NCCCN1CCOCC1)c1sc2ccccc2c1Cl	none
COC(=O)c1cc(NC(=O)c2cccs2)ccc1N1CCOCC1	none
Cc1cccc(CN2C(=O)/C(=C\c3ccc(C(=O)NCCCN4CCN(C)CC4)cc3)Oc3ccccc32)c1	none
Cc1cc(C)c(S(=O)(=O)N2CCN(C(=O)c3ccc(-n4cncn4)c([N+](=O)[O-])c3)CC2)c(C)c1	none
CCC(C(=O)NCCC1=CCCCC1)c1ccccc1 (stereo unspecified)	Kir21 block -5.6
COc1ccc(OC)c(Nc2nc(-c3sc(C)nc3C)cs2)c1	none
CCOC(=O)c1cnc2ccc(OCC)cc2c1NCc1ccccc1OC	none
O=C(Nc1ccc(C(F)(F)F)cc1)N1CCN(c2ccnc3cc(Cl)ccc23)CC1	KCNQ1 block 6
CC(=O)C1C=CC(C)(C(=O)O)C2C=C(C)C(=O)C(C)(O)C12 (stereo unspecified)	none (no result: KCNQ1 act, KCNQ1 block, KCNK9 inh, hERG rescue, Kir21 block)
CCn1nc(NS(=O)(=O)c2ccc([N+](=O)[O-])cc2)c2cc3cccc(C)c3nc21	KCNQ1 block 9
N#CC1=C(N)SC(N)=C(C#N)C1CCC1CCCCC1	KCNQ1 block 9 (no result: KCNK3 block)
Cc1cccc(N2CCN(C(=O)Cn3sc4nc(C)cc(C)c4c3=O)CC2C)c1 (stereo unspecified)	KCNQ1 act 14
COC(=O)c1cccnc1-n1c(=O)c2cccnc2n(Cc2cccc(OC)c2)c1=O	none
CCCCCCCCNS(=O)(=O)CCNCc1ccccc1OC	none (no result: KCNQ1 act, KCNQ1 block, KCNK9 inh, hERG rescue, Kir21 block)
CCOc1ccccc1NC(=S)NCc1ccco1	none
Cc1ccc(OCCCNC2CCCC2)cc1	none
CCCCn1nc2cc(C(=O)NCc3ccc(C(F)(F)F)cc3C(F)(F)F)ccc2c1OCC	KCNQ1 block 6
O=C(Cc1cccs1)Nc1nc(-c2ccc(F)c(F)c2)cs1	none
N#CC1C=Cc2ccccc2N1C(=O)c1ccccc1 (stereo unspecified)	KCNK9 inh -7.3
N/C(=N\OC(=O)CC(c1ccccc1)c1ccccc1)c1cccnc1	hERG rescue 4.6
Cc1cc(C)cc(OCC(=O)OC(C)C(=O)Nc2ccc(Cl)cn2)c1 (stereo unspecified)	none
CCn1cc(C(=O)NC2CCCc3c2cnn3-c2cccc(C)c2C)cn1 (stereo unspecified)	KCNQ1 block 8
Cc1ccc(-n2nc(C)cc2Nc2ncc(Cl)cc2Cl)cc1	none
CC(C)(C)OC(=O)N1CCC(CC2CC(c3ccccc3)=NO2)(C(=O)O)CC1 (stereo unspecified)	none
CCCc1cc(-c2nc(N)ncc2-c2csc(C)n2)c(O)cc1OC	Kir21 block -6.39
CCCCCn1c(N2CCN(c3cccc(Cl)c3)CC2)nc2c1c(=O)[nH]c(=O)n2C	KCNK9 inh -7.34
O=S(=O)(N1CCOCC1)n1c(Cc2ccccc2)nc2ccccc21	Kir21 block -4.3
Cc1ccc(CNCCCSc2nc(C)cc(C)n2)cc1	Kir21 block -4.9
CC(NCCC(c1ccccc1)c1ccccc1)c1ccccc1 (stereo unspecified)	Kir21 block -6.4
Cc1nn(CCCC(=O)Nc2nccs2)c(C)c1[N+](=O)[O-]	none
O=S(=O)(c1ccc2ccccc2c1)N(CC1CO1)c1ccccc1 (stereo unspecified)	none
COc1ccccc1N1CCN(/N=C/c2cc(Br)ccc2F)CC1	KCNQ1 block 9
CC(C)(C)NC(=O)C(c1ccccn1)N(C(=O)c1csnn1)C1CCCC1 (stereo unspecified)	none
COc1ccccc1OCC#CCNC1CCCCC1C (stereo unspecified)	Kir21 block -5.51
CCOC(=O)C1=C(COC(=O)CCCOc2ccccc2)NC(=O)NC1C (stereo unspecified)	none (no result: KCNQ1 act, KCNQ1 block, KCNK9 inh, hERG rescue, Kir21 block)
OCCC1CN(Cc2cccc3nonc23)CCN1Cc1ccsc1 (stereo unspecified)	none
O=C(COC(=O)C1(c2ccccc2F)CCCC1)NCc1cccs1	Kir21 block -6.8
Cn1cc(Br)c(C(=O)Nc2ncc(Br)s2)n1	none
CCOc1cc(S(=O)(=O)NCc2ccccn2)c(C)cc1C	Kir21 block -4.71 (no result: KCNK3 block)
O=C1CCSc2ccc(Cl)cc2N1Cc1ccc(Cl)cc1	KCNK9 inh -7.6
Cn1c2ccccc2c(=O)c2ccc(C#Cc3ccc(N)cc3)cc21	KCNK9 inh -7.34
O=C(NC1CCN(Cc2ccccc2)CC1)c1ccc(Cl)cc1Cl	Kir21 block -6.53
O=C(NC(=S)N1CCOCC1)C12CC3CCC(CC(C3)C1)C2	none
Cc1ccc(NC(=O)CN(C)C(=O)C(Sc2ccccc2)c2ccccc2)cc1 (stereo unspecified)	none (no result: KCNQ1 act, KCNQ1 block, KCNK9 inh, hERG rescue, Kir21 block)
COc1cn(-c2ccccc2)nc1C(=O)Nc1ccc(C)cc1	none
Cc1ccc(C(C)C)cc1S(=O)(=O)NCc1ccccn1	Kir21 block -5.83
Cc1ccc(N2C(=O)c3ccccc3C2C(=O)c2ccc(O)cc2O)cc1 (stereo unspecified)	none
OCCN(CCO)c1ccc(C(c2ccc(Cl)cc2)c2ccc(N(CCO)CCO)cc2Cl)c(Cl)c1	KCNQ1 act 8
COc1ccc(Nc2ccnc(Nc3ccc(OC)cc3)n2)cc1	Kir21 block -6.5
C=CCNC(=S)Nc1sc2c(c1C(=O)OCC)CC(C(C)C)OC2 (stereo unspecified)	KCNQ1 act 48
CN(Cc1ccccc1)C(NC(=O)c1ccco1)C(Cl)(Cl)Cl (stereo unspecified)	none
O=[N+]([O-])c1cccc2c3c([nH]c12)CCCC3	none
CCCCS(=O)(=O)/C=C\C=C/S(=O)(=O)CCCC	KCNQ1 act 14
O=S(=O)(NCCCc1ccccc1)c1ccccc1	none
O=C(CSc1nc2ccccc2c(=O)[nH]1)Nc1ccc(C(=O)O)cc1	none
CCOC(=O)C1(CCc2ccccc2)CCN(Cc2ccc(C(=O)OC)cc2)CC1	none
COc1cc(CNCCN2CCOCC2)ccc1OCc1ccc(Cl)cc1	none
CS(=O)(=O)N1CCc2cc(C(=O)Nc3ccc(Br)cc3)ccc21	none
CCOC(=O)c1cc(CC)sc1NC(=O)Cc1ccsc1	KCNK3 block -9
O=C(CCOc1ccccc1)Nc1ccccc1F	none
